Article PMC9366314 (Acta Pharmaceutica Sinica. B, 2022)

Experiments:
Format in all cases: cell-based
[1] = system: 92.1 cells (GNAQ Q209L mutation); assay: Cell proliferation inhibition assay; conditions: 72 h, read-out: Antiproliferation (IC50, μmol/L) 92.1
Outline: (§1)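 Uveal melanoma cells were grown in RPMI-1640 with 10% FBS at 37 °C, 5% CO2. They were resuspended at 3 × 10^3 cells/mL, seeded and left overnight. Cells were exposed to a concentration series of test compound for 72 h. CCK-8 was added for 2–4 h and absorbance read at 450 nm. IC50 values were fitted from the curves and reported as mean ± SEM, n = 3.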

Gαq/11 = assay: IP1 accumulation assay; conditions: CHO-M1 cells, mean ± SEM (n = 3)
[2] = system: MP41 cells (GNA11 Q209L mutation); assay: Cell proliferation inhibition assay; conditions: MP41, 72 h, read-out: Antiproliferation (IC50, μmol/L) MP41
Outline: as §1

Structure (SMILES) | IC50 [1] [µmol/L] | IP1 inhibition at 10 μmol/L (Gαq/11) [%] | IC50 [2] [µmol/L]
CC(C)[C@@H]1c2nc(-c3ccccc3)cn2CCN1C[C@@H]1CCCN1C [GQ265] | > 40 | 13.5 ± 0.5 | > 40
C[C@H](O)[C@H](N)CN1CCn2cc(-c3ccccc3)nc2[C@@H]1CC1CCCCC1 [GQ249] | 11.4 ± 0.3 | 44.1 ± 3.0 | 5.8 ± 0.6
NCC[C@H](N)CN1CCn2cc(-c3ccccc3)nc2[C@@H]1CC1CCCCC1 [GQ252] | 3.5 ± 0.3 | 35.9 ± 7.3 | 5.2 ± 0.7
N[C@@H](Cc1c[nH]cn1)CN1CCn2cc(-c3ccccc3)nc2[C@@H]1CC1CCCCC1 [GQ259] | 10.7 ± 0.8 | 36.3 ± 0.9 | 5.8 ± 0.6
C[C@H](N)CN1CCn2cc(-c3ccccc3)nc2[C@@H]1CC1CCCCC1 [GQ239] | 11.6 ± 0.6 | 50.2 ± 5.2 | 6 ± 0.6
NCCN1CCn2cc(-c3ccccc3)nc2[C@@H]1CC1CCCCC1 [GQ240] | 9.6 ± 0.6 | 22.5 ± 4.2 | 7.4 ± 0.3
CC(C)(C)[C@H](N)CN1CCn2cc(-c3ccccc3)nc2[C@@H]1CC1CCCCC1 [GQ243] | 9.6 ± 0.7 | 41.6 ± 5.8 | 5.7 ± 0.7
CC[C@H](C)[C@H](N)C(=O)N1CCn2cc(C3CCNCC3)nc2[C@@H]1CC1CCCCC1 [GQ230] | > 40 | 13.7 ± 0.6 | > 40
CC(C)[C@H]1c2nc(-c3ccccc3)cn2CCN1C[C@@H]1CCCN1C [GQ264] | > 40 | 5.9 ± 1.1 | > 40
N[C@H](CO)CN1CCn2cc(-c3ccccc3)nc2[C@@H]1CC1CCCCC1 [GQ248] | 10.9 ± 0.5 | 49.7 ± 9.5 | 7.9 ± 0.7
N[C@H](CS)CN1CCn2cc(-c3ccccc3)nc2[C@@H]1CC1CCCCC1 [GQ246] | 15.8 ± 1 | 40.4 ± 7.0 | 14.9 ± 0.8
CC[C@H](C)[C@H](N)C(=O)N1CCn2cc(C3CCC(F)(F)CC3)nc2[C@@H]1CC1CCCCC1 [GQ233] | > 40 | 22.2 ± 1.9 | > 40
CC[C@H](C)[C@H](N)C(=O)N1CCn2cc(-c3cccs3)nc2[C@@H]1CC1CCCCC1 [GQ225] | 18.8 ± 1.7 | 28.7 ± 1.6 | 25.3 ± 0.9
N[C@@H](CCO)CN1CCn2cc(-c3ccccc3)nc2[C@@H]1CC1CCCCC1 [GQ250] | 10.4 ± 0.2 | 41.8 ± 2.7 | 6.9 ± 1
N[C@@H](Cc1ccc(O)cc1)CN1CCn2cc(-c3ccccc3)nc2[C@@H]1CC1CCCCC1 [GQ256] | 8.7 ± 0.7 | 47.6 ± 5.0 | 9 ± 1.2
CC(C)[C@H](N)CN1CCn2cc(-c3ccccc3)nc2[C@@H]1CC1CCCCC1 [GQ238] | 7.3 ± 0.7 | 34.4 ± 1.7 | 6.2 ± 0.7
CC[C@H](C)[C@H](N)C(=O)N1CCn2cc(C3CCCC3)nc2[C@@H]1CC1CCCCC1 [GQ229] | > 40 | 15.8 ± 1.8 | > 40
N[C@@H](Cc1ccccc1)CN1CCn2cc(-c3ccccc3)nc2[C@@H]1CC1CCCCC1 [GQ258] | 11.6 ± 1.4 | 48.3 ± 6.5 | 7.9 ± 1.5
c1ccc(-c2cn3c(n2)[C@H](CC2CCCCC2)N(C[C@@H]2CCCN2)CC3)cc1 [GQ260] | 11.6 ± 1.2 | 53.4 ± 7.0 | 6.7 ± 0.6
CC(C)C[C@@H]1c2nc(-c3ccccc3)cn2CCN1C[C@@H]1CCCN1C [GQ266] | > 40 | 17.5 ± 1.1 | > 40
N[C@@H](CC1CCCCC1)CN1CCn2cc(-c3ccccc3)nc2[C@@H]1CC1CCCCC1 [GQ244] | 9 ± 1.3 | 45.8 ± 10.5 | 5.6 ± 0.3
CC[C@H](C)[C@H](N)C(=O)N1CCn2cc(-c3ccncc3)nc2[C@@H]1CC1CCCCC1 [GQ222] | > 40 | 27.0 ± 5.2 | > 40
CCC[C@H](N)CN1CCn2cc(-c3ccccc3)nc2[C@@H]1CC1CCCCC1 [GQ242] | 4.7 ± 0.4 | 41.0 ± 6.0 | 5 ± 0.1

Structure (SMILES) | IC50 [1] [µmol/L] | IP1 inhibition at 10 μmol/L (Gαq/11) [%] | IC50 [2] [µmol/L]
CC[C@H](C)[C@H](N)CN1CCn2cc(-c3ccccc3)nc2[C@@H]1CC1CCCCC1 [GQ236] | 9.3 ± 0.5 | 48.4 ± 2.4 | 10.1 ± 0.2
CC[C@H](C)[C@H](N)C(=O)N1CCn2cc(C3=CCCCC3)nc2[C@@H]1CC1CCCCC1 [GQ228] | 19 ± 0.6 | 24.8 ± 1.5 | 11 ± 0.1
CC(C)C[C@H](N)CN1CCn2cc(-c3ccccc3)nc2[C@@H]1CC1CCCCC1 [GQ237] | 5.8 ± 0.1 | 43.0 ± 3.3 | 4 ± 1.3
CC[C@H](C)[C@H](N)C(=O)N1CCn2cc(C3CCOCC3)nc2[C@@H]1CC1CCCCC1 [GQ231] | > 40 | 20.6 ± 2.1 | > 40
N=C(N)NCCC[C@H](N)CN1CCn2cc(-c3ccccc3)nc2[C@@H]1CC1CCCCC1 [GQ255] | > 40 | 27.7 ± 6.7 | > 40
CC[C@H](C)[C@H](N)C(=O)N1CCn2cc(C3CCCCC3)nc2[C@@H]1CC1CCCCC1 [GQ227] | 21.6 ± 0.6 | 18.4 ± 0.9 | 21.2 ± 0.5
N[C@@H](CCCO)CN1CCn2cc(-c3ccccc3)nc2[C@@H]1CC1CCCCC1 [GQ251] | 12.6 ± 0.7 | 51.2 ± 4.9 | 7.4 ± 0.8
CC[C@H](C)[C@H](N)C(=O)N1CCn2cc(C(C)C)nc2[C@@H]1CC1CCCCC1 [GQ234] | > 40 | 10.8 ± 1.4 | > 40
CN1CCC[C@H]1CN1CCn2cc(-c3ccccc3)nc2[C@@H]1C1CCCCC1 [GQ267] | > 40 | 8.9 ± 0.8 | > 40
CC[C@H](N)CN1CCn2cc(-c3ccccc3)nc2[C@@H]1CC1CCCCC1 [GQ241] | 6.6 ± 0.2 | 31.3 ± 9.0 | 5.9 ± 0.5
CC[C@H](C)[C@H](N)C(=O)N1CCn2cc(-c3nccs3)nc2[C@@H]1CC1CCCCC1 [GQ226] | > 40 | 29.5 ± 3.0 | > 40
NCCC[C@H](N)CN1CCn2cc(-c3ccccc3)nc2[C@@H]1CC1CCCCC1 [GQ253] | 9.7 ± 0.4 | 32.4 ± 1.0 | 9.2 ± 0.6
CC[C@H](C)[C@H](N)C(=O)N1CCn2cc(-c3ccccn3)nc2[C@@H]1CC1CCCCC1 [GQ220] | > 40 | 20.8 ± 1.1 | > 40
NCCCC[C@H](N)CN1CCn2cc(-c3ccccc3)nc2[C@@H]1CC1CCCCC1 [GQ254] | 11.2 ± 0.7 | 44.2 ± 0.3 | 8 ± 0.6
CCc1cn2c(n1)[C@H](CC1CCCCC1)N(C(=O)[C@@H](N)[C@@H](C)CC)CC2 [GQ235] | > 40 | 22.3 ± 1.3 | > 40
CC[C@H](C)[C@H](N)C(=O)N1CCn2cc(C3CCC(C)(C)CC3)nc2[C@@H]1CC1CCCCC1 [GQ232] | 16.1 ± 1 | 10.9 ± 0.7 | 19.8 ± 0.1
N[C@@H](Cc1c[nH]c2ccccc12)CN1CCn2cc(-c3ccccc3)nc2[C@@H]1CC1CCCCC1 [GQ257] | 9.6 ± 0.5 | 33.2 ± 1.3 | 6 ± 0.3
CC[C@H](C)[C@H](N)C(=O)N1CCn2cc(-c3cccnc3)nc2[C@@H]1CC1CCCCC1 [GQ221] | > 40 | 20.0 ± 0.6 | > 40
c1ccc(-c2cn3c(n2)[C@H](CC2CCCCC2)N(C[C@@H]2CCCCN2)CC3)cc1 [GQ261] | 11 ± 0.5 | 27.0 ± 5.1 | 6.2 ± 0.8
CSCC[C@H](N)CN1CCn2cc(-c3ccccc3)nc2[C@@H]1CC1CCCCC1 [GQ247] | 6 ± 0.3 | 44.5 ± 3.4 | 5.6 ± 0.2
N[C@H](CN1CCn2cc(-c3ccccc3)nc2[C@@H]1CC1CCCCC1)C1CCCCC1 [GQ245] | 5.7 ± 0.1 | 46.8 ± 8.6 | 5 ± 0.3
CC[C@H](C)[C@H](N)C(=O)N1CCn2cc(-c3ccoc3)nc2[C@@H]1CC1CCCCC1 [GQ224] | > 40 | 31.5 ± 6.0 | > 40
CC[C@H](C)[C@H](N)C(=O)N1CCn2cc(-c3ccco3)nc2[C@@H]1CC1CCCCC1 [GQ223] | > 40 | 16.6 ± 1.2 | > 40
